The source made the active and inactive calls.
What was measured:
[1] = tested on: Mus musculus; assay: Neurotoxicity in CF1 albino mouse assessed as death at 300 mg/kg, ip after 0.5 hrs by rotarod test; type: toxicity, organism-based; details: in vivo
Summary of the method: (§1)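 Male albino CF-1 mice dosed ip with compound suspended in 0.5% methylcellulose, then placed on a 1-inch knurled plastic rod turning at 6 rpm. A fall three times within 1 min counted as neurotoxicity. Observations were made at 0.5 h and 4 h after dosing. Result given as animals showing toxicity per animals tested, with the kind of toxicity recorded.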

[2] = tested on: Mus musculus; assay: Neurotoxicity in CF1 albino mouse at 30 mg/kg, ip after 0.5 hrs by rotarod test; type: toxicity, organism-based; details: in vivo
Summary of the method: (§2)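 Rotarod neurotoxicity in male albino CF-1 mice dosed ip with compound suspended in 0.5% methylcellulose. Animal placed on a 1 inch diameter knurled plastic rod rotating at 6 rpm. Neurotoxicity scored when the animal falls off three times within 1 min. Readout is number of animals toxic/number tested at the stated time after dosing. TD50 with 95% confidence interval from the quantitative study.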

[3] = tested on: Mus musculus; assay: Anticonvulsant activity in CF1 albino mouse assessed as protection against maximal electroshock-induced seizure at 30 mg/kg, ip after 0.5 hrs; type: functional, organism-based
Summary of the method: (§3)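 Male CF-1 mice dosed ip as suspension in 0.5% methylcellulose. Corneal electrodes deliver 60 Hz alternating current, 50 mA for […], after a drop of 0.5% tetracaine HCl in 0.9% NaCl per eye. Protection means abolition of hindlimb tonic extension; scored as protected/tested, or ED50 with 95% confidence interval.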

[4] = tested on: Mus musculus; assay: Anticonvulsant activity in CF1 albino mouse assessed as protection against maximal electroshock-induced seizure at 10 mg/kg, ip after 0.5 hrs; type: functional, organism-based; summary of the method: as §3
[5] = tested on: Mus musculus; assay: Neurotoxicity in CF1 albino mouse at 30 mg/kg, ip after 4 hrs by rotarod test; type: toxicity, organism-based; details: in vivo; summary of the method: as §2
[6] = tested on: Mus musculus; assay: Neurotoxicity in CF1 albino mouse at 300 mg/kg, ip after 4 hrs by rotarod test; type: toxicity, organism-based; details: in vivo; summary of the method: as §2
[7] = tested on: Mus musculus; assay: Anticonvulsant activity in CF1 albino mouse assessed as protection against subcutaneous pentetrazole-induced seizure at 30 mg/kg, ip after 4 hrs; type: functional, organism-based
Summary of the method: (§4)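 Male CF-1 mice, ip in 0.5% methylcellulose; pentetrazole at CD97 (85 mg/kg) injected subcutaneously in a loose fold of neck skin. Observed 30 min; absence of even a threshold seizure (single clonic spasm lasting at least 5 s) counted as protection. Scored protected/tested, or ED50.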

[8] = tested on: Mus musculus; assay: Anticonvulsant activity in CF1 albino mouse assessed as protection against maximal electroshock-induced seizure at 3 mg/kg, ip after 0.5 hrs; type: functional, organism-based; summary of the method: as §3
[9] = tested on: Mus musculus; assay: Anticonvulsant activity in CF1 albino mouse assessed as protection against maximal electroshock-induced seizure at 30 mg/kg, ip after 4 hrs; type: functional, organism-based; summary of the method: as §3
[10] = tested on: Mus musculus; assay: Neurotoxicity in CF1 albino mouse assessed as unable to grasp rotarod, diarrhea and clonic seizure at 100 mg/kg, ip after 0.5 hrs by rotarod test; type: toxicity, organism-based; details: in vivo
Summary of the method: (§5)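 Rotarod neurotoxicity in male CF-1 mice dosed ip as 0.5% methylcellulose suspension: mouse placed on 1 inch knurled rod rotating at 6 rpm; toxicity when the animal falls off three times within 1 min, with other signs noted. Scored as toxic/tested at 0.5 h and 4 h.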

[11] = tested on: Rattus norvegicus; assay: Anticonvulsant activity in Sprague-Dawley rat assessed as protection against maximal electroshock-induced seizure at 30 mg/kg, po; type: functional
[12] = tested on: Mus musculus; assay: Neurotoxicity in CF1 albino mouse at 100 mg/kg, ip after 4 hrs by rotarod test; type: toxicity, organism-based; details: in vivo; summary of the method: as §2
[13] = tested on: Mus musculus; assay: Anticonvulsant activity in CF1 albino mouse assessed as protection against subcutaneous pentetrazole-induced seizure at 30 mg/kg, ip after 0.5 hrs; type: functional, organism-based; summary of the method: as §4
[14] = tested on: Mus musculus; assay: Anticonvulsant activity in CF1 albino mouse assessed as protection against maximal electroshock-induced seizure at 100 mg/kg, ip after 0.5 hrs; type: functional, organism-based; summary of the method: as §3
[15] = tested on: Mus musculus; assay: Anticonvulsant activity in CF1 albino mouse assessed as protection against maximal electroshock-induced seizure at 100 mg/kg, ip after 4 hrs; type: functional, organism-based; summary of the method: as §3
[16] = tested on: Rattus norvegicus; assay: Neurotoxicity in Sprague-Dawley rat at 30 mg/kg, po by rotarod test; type: toxicity, organism-based; details: in vivo
Summary of the method: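 Oral dosing in male Sprague–Dawley rats, compound as a suspension in 0.5% methylcellulose. Rotarod neurotoxicity on a 1 inch knurled rod turning at 6 rpm, with three falls in 1 min scored as toxic. Reported as toxic/tested.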

[17] = tested on: Mus musculus; assay: Neurotoxicity in CF1 albino mouse at 10 mg/kg, ip after 0.5 hrs by rotarod test; type: toxicity, organism-based; details: in vivo; summary of the method: as §5
[18] = target: Histamine H3 receptor (Homo sapiens, UniProt Q9Y5N1); assay: Displacement of [3H]-Nalpha-methylhistamine from human recombinant histamine H3 receptor expressed in HEK293 cells after 90 mins; type: cell-based
[19] = tested on: Mus musculus; assay: Anticonvulsant activity in CF1 albino mouse assessed as protection against subcutaneous pentetrazole-induced seizure at 100 mg/kg, ip after 4 hrs; type: functional, organism-based; summary of the method: as §4
[20] = tested on: Mus musculus; assay: Anticonvulsant activity in CF1 albino mouse assessed as protection against subcutaneous pentetrazole-induced seizure at 100 mg/kg, ip after 0.5 hrs; type: functional, organism-based; summary of the method: as §4
[21] = tested on: Mus musculus; assay: Neurotoxicity in CF1 albino mouse at 3 mg/kg, ip after 0.5 hrs by rotarod test; type: toxicity, organism-based; details: in vivo; summary of the method: as §2
[22] = Neuroprotective activity in hippocampal slice (unknown origin) assessed as protection against NMDA-induced cell death using propidium iodide staining; type: functional; details: Hippocampus
Summary of the method: (§6)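 Organotypic hippocampal slice cultures exposed to NMDA or kainic acid alone or with compound; propidium iodide in all wells; PI fluorescence intensity of slices, proportional to cell death, compared with excitotoxin-only slices; qualitative.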

[23] = tested on: Rattus norvegicus; assay: Anticonvulsant activity in Sprague-Dawley rat assessed as protection against pilocarpine-induced convulsive status epilepticus at 65 mg/kg, ip; type: functional, organism-based
Summary of the method: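 Male Sprague Dawley rats (150–180 g) dosed ip, pilocarpine 50 mg/kg ip given; compound dosed immediately at first behavioral Stage 3 seizure or 30 min later. Number protected from Racine Stage 3 or greater seizures recorded.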

[24] = tested on: Mus musculus; assay: Neurotoxicity in ip dosed CF1 albino mouse after 0.25 hrs by rotarod test; type: toxicity, organism-based; details: in vivo
Summary of the method: as §2, with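 “dosing.” for “dosing. TD50 with 95% confidence interval from the quantitative study.”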

[25] = tested on: Mus musculus; assay: Protective index, ratio of TD50 for ip dosed CF1 albino mouse to ED50 for ip dosed CF1 albino mouse assessed as protection against maximal electroshock-induced seizure after 0.25 hrs; type: functional
[26] = tested on: Mus musculus; assay: Neurotoxicity in CF1 albino mouse at 100 mg/kg, ip after 0.25 to 2 hrs by rotarod test; type: toxicity, organism-based; details: in vivo; summary of the method: as §2
[27] = tested on: Mus musculus; assay: Anticonvulsant activity in ip dosed CF1 albino mouse assessed as protection against maximal electroshock-induced seizure after 0.25 hrs; type: functional; summary of the method: as §3
[28] = Neuroprotective activity in hippocampal slice (unknown origin) assessed as protection against kainic acid-induced cell death using propidium iodide staining; type: functional; details: Hippocampus; summary of the method: as §6
[29] = tested on: Mus musculus; assay: Neurotoxicity in CF1 albino mouse assessed as death and loss of righting reflux at 300 mg/kg, ip after 0.5 hrs by rotarod test; type: toxicity, organism-based; details: in vivo; summary of the method: as §1
[30] = tested on: Mus musculus; assay: Anticonvulsant activity in CF1 albino mouse assessed as protection against 6 Hz-psychomotor-induced seizure at 100 mg/kg, ip after 0.5 to 1 hr; type: functional, organism-based
Summary of the method: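 Male CF-1 mice, ip suspension in 0.5% methylcellulose. Corneal stimulation 0.2 ms monopolar rectangular pulses at 6 Hz, 32 mA for 3 s via constant-current device; mice without minimal clonic phase seizure counted protected. Groups of four; read at 0.25, 0.5, 1, 2, 4 h; result as protected/tested.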

[31] = tested on: Mus musculus; assay: Anticonvulsant activity in ip dosed CF1 albino mouse assessed as protection against subcutaneous pentetrazole-induced seizure after 0.25 hrs; type: functional; summary of the method: as §4

Chain of Histamine H3 receptor (Q9Y5N1 whole entry): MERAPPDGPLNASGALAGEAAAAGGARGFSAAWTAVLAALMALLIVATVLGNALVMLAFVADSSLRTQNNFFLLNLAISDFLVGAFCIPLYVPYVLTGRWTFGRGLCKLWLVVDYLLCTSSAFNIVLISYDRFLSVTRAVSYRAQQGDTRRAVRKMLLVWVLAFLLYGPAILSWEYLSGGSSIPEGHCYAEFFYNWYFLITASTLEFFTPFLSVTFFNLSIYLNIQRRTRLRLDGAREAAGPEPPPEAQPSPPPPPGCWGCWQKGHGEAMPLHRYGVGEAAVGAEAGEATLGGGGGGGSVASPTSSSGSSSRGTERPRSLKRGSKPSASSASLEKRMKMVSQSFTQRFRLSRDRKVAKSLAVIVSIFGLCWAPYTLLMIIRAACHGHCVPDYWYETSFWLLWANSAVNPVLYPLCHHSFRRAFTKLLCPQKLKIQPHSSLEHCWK

| Structure (SMILES) | Activity [2] | Activity [3] | Activity [4] | Activity [5] | Activity [6] | Activity [7] | Activity [8] | Activity [9] | Activity [11] | Activity [12] | Activity [13] | Activity [14] | Activity [15] | Activity [17] | Ki [18] | Activity [19] | Activity [20] | Activity [21] | further results |
| --- | --- | --- | --- | --- | --- | --- | --- | --- | --- | --- | --- | --- | --- | --- | --- | --- | --- | --- | --- |
| CC1CCN(CCCCCCCOc2ccc(Cl)cc2)CC1.O=C(O)C(=O)O | Non-toxic | Active | inactive | Non-toxic | Non-toxic | inactive | inactive | inactive | inactive | Non-toxic | inactive | Active | Active | Non-toxic | 467 nM | inactive | inactive | Non-toxic | Activity [1]: Toxic; Activity [10]: Toxic; Activity [16]: Non-toxic |
| CC1CCCN(CCCCCCOc2ccc(Cl)cc2)C1.O=C(O)C(=O)O (centres undefined) | Non-toxic | Active | inactive | Non-toxic | Non-toxic | inactive | inactive | inactive | 25% | Non-toxic | inactive | Active | Active | Non-toxic | 205 nM | inactive | inactive | Non-toxic | Activity [22]: inactive; Activity [23]: Active; TD50 (median neurotoxic dose) [24]: 50.4 mg/kg; Ratio TD50/ED50 [25]: 3; Activity [26]: Toxic; ED50 [27]: 16.8 mg/kg; Activity [28]: inactive; Activity [29]: Toxic; Activity [30]: inactive; ED50 [31]: > 50 mg/kg |

— ChEMBL document CHEMBL3745596, “Chlorophenoxy aminoalkyl derivatives as histamine H(3)R ligands and antiseizure agents” (Bioorg Med Chem, 2016)
